Test results taken from ChEMBL document CHEMBL3124866, “Small molecular antibacterial peptoid mimics: the simpler the better!” (J Med Chem, 2014).
In brackets after ≈: the same amount, converted by molar mass.

Key:
[1] = Hemolytic activity in human erythrocytes after 1 hr by spectrophotometric analysis; type: ADME, cell-based, Erythrocyte
Summary of the method: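 Heparinized fresh human erythrocytes at 5 vol% in PBS pH 7.4 were mixed 3:1 with serially diluted compound and held 1 h at 37 °C. Plates were centrifuged and supernatant A540 read. Hemolysis was scaled between an untreated control and a Triton X-100 (100% lysis) control. HC50 is the mean of at least two independent triplicate experiments.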

[2] = test system: Enterococcus faecium; assay: Antibacterial activity against vancomycin-resistant Enterococcus faecium ATCC 51559 after 24 hrs by broth microdilution assay; type: functional
Summary of the method: (§1)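 MIC by broth microdilution. Cultures were grown 6 h to ~10^9 cfu/mL, then diluted to 10^5 cfu/mL. Media: yeast-dextrose broth for MRSA, BHI for VRE, and beef extract/peptone nutrient broth for K. pneumoniae. Compounds were serially diluted in water, 50 µL added to 150 µL cells, and incubated 24 h at 37 °C. OD600 triplicates were sigmoid-fitted; MIC is the point where OD equals the no-bacteria control. Mean ± SEM of ≥2 experiments.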

[3] = test system: Escherichia coli; assay: Antibacterial activity against drug-sensitive Escherichia coli MTCC 443 after 24 hrs by broth microdilution assay; type: functional
Summary of the method: (§2)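 Bacteria grown 6 h to ~10^9 cfu/mL and diluted to 10^5 cfu/mL in nutrient media. Growth media were LB (E. coli), yeast-dextrose broth (S. aureus, P. aeruginosa) and BHI (E. faecium). Compound was serially diluted in water and added 1:3 to bacteria, then incubated 37 °C for 24 h with OD600 read-out. Triplicate ODs were sigmoid-fitted; MIC was taken where OD matched the no-bacteria control. At least two independent experiments.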

[4] = test system: Klebsiella pneumoniae; assay: Antibacterial activity against beta-lactam-resistant Klebsiella pneumoniae ATCC 700603 after 24 hrs by broth microdilution assay; type: functional; summary of the method: as §1
[5] = Retention time of the compound by HPLC analysis; type: physicochemical
[6] = test system: Pseudomonas aeruginosa; assay: Antibacterial activity against drug-sensitive Pseudomonas aeruginosa ATCC 4676 after 24 hrs by broth microdilution assay; type: functional; summary of the method: as §2
[7] = test system: Enterococcus faecium; assay: Antibacterial activity against drug-sensitive Enterococcus faecium ATCC 19634 after 24 hrs by broth microdilution assay; type: functional; summary of the method: as §2
[8] = test system: Staphylococcus aureus; assay: Antibacterial activity against methicillin-resistant Staphylococcus aureus ATCC 33591 after 24 hrs by broth microdilution assay; type: functional; summary of the method: as §1
[9] = test system: Staphylococcus aureus; assay: Antibacterial activity against drug-sensitive Staphylococcus aureus MTCC 737 after 24 hrs by broth microdilution assay; type: functional; summary of the method: as §2

## CCCCCCCCCCN(Cc1cccc2ccccc12)C(=O)[C@@H](N)CCCCN.O=C(O)C(F)(F)F.O=C(O)C(F)(F)F
[1]
  HC50 at 1 h: 54 µg/mL
[2]; ATCC 51559, 24 h
  MIC: 1.6 µg/mL
[3]; MTCC 443, 24 h
  MIC: 4 µg/mL
[4]; ATCC 700603, 24 h
  MIC: 5.8 µg/mL
[5]
  Retention_time: 14.2 min
[6]; ATCC 4676, 24 h
  MIC: 3 µg/mL
[7]; ATCC 19634, 24 h
  MIC: 3.5 µg/mL
[8]; ATCC 33591, 24 h
  MIC: 2.6 µg/mL
[9]; MTCC 737, 24 h
  MIC: 2.5 µg/mL

## CCCCCCCCCCCCN(Cc1ccccc1)C(=O)[C@@H](N)CCCCN.O=C(O)C(F)(F)F.O=C(O)C(F)(F)F
[1]
  HC50 at 1 h: 45 µg/mL
[2]; ATCC 51559, 24 h
  MIC: 3.3 µg/mL
[3]; MTCC 443, 24 h
  MIC: 5 µg/mL
[5]
  Retention_time: 14.5 min
[6]; ATCC 4676, 24 h
  MIC: 4 µg/mL
[7]; ATCC 19634, 24 h
  MIC: 2.6 µg/mL
[8]; ATCC 33591, 24 h
  MIC: 2.9 µg/mL
[9]; MTCC 737, 24 h
  MIC: 2.7 µg/mL

## CCCCCCCCN(Cc1ccccc1)C(=O)[C@@H](N)CCCCN.O=C(O)C(F)(F)F.O=C(O)C(F)(F)F
[1]
  HC50 at 1 h: 325 µg/mL
[2]; ATCC 51559, 24 h
  MIC: > 100 µg/mL
[3]; MTCC 443, 24 h
  MIC: 51 µg/mL
[4]; ATCC 700603, 24 h
  MIC: > 100 µg/mL
[5]
  Retention_time: 12.1 min
[6]; ATCC 4676, 24 h
  MIC: 60 µg/mL
[7]; ATCC 19634, 24 h
  MIC: 60 µg/mL
[8]; ATCC 33591, 24 h
  MIC: > 100 µg/mL
[9]; MTCC 737, 24 h
  MIC: 46 µg/mL

## CN[C@H](CC(C)C)C(=O)N[C@H]1C(=O)N[C@@H](CC(N)=O)C(=O)N[C@H]2C(=O)N[C@H]3C(=O)N[C@H](C(=O)N[C@H](C(=O)O)c4cc(O)cc(O)c4-c4cc3ccc4O)[C@H](O)c3ccc(c(Cl)c3)Oc3cc2cc(c3O[C@@H]2O[C@H](CO)[C@@H](O)[C@H](O)[C@H]2O[C@H]2C[C@](C)(N)[C@H](O)[C@H](C)O2)Oc2ccc(cc2Cl)[C@H]1O [VANCOMYCIN]
[2]; ATCC 51559, 24 h
  MIC: > 100 µg/mL
[7]; ATCC 19634, 24 h
  MIC: 0.87 µg/mL (≈ 0.6 µM)
[8]; ATCC 33591, 24 h
  MIC: 0.9 µg/mL (≈ 0.621 µM)
[9]; MTCC 737, 24 h
  MIC: 0.9 µg/mL (≈ 0.621 µM)

## CCN(Cc1c2ccccc2c(Cl)c2ccccc12)C(=O)[C@@H](N)CCCCN.O=C(O)C(F)(F)F.O=C(O)C(F)(F)F
[1]
  HC50 at 1 h: 118 µg/mL
[2]; ATCC 51559, 24 h
  MIC: 7.2 µg/mL
[3]; MTCC 443, 24 h
  MIC: 25 µg/mL
[4]; ATCC 700603, 24 h
  MIC: 31 µg/mL
[5]
  Retention_time: 11.8 min
[6]; ATCC 4676, 24 h
  MIC: 4 µg/mL
[7]; ATCC 19634, 24 h
  MIC: 13.6 µg/mL
[8]; ATCC 33591, 24 h
  MIC: 21 µg/mL
[9]; MTCC 737, 24 h
  MIC: 11 µg/mL

## CCCCN(Cc1ccccc1)C(=O)[C@@H](N)CCCCN.O=C(O)C(F)(F)F.O=C(O)C(F)(F)F
[1]
  HC50 at 1 h: > 1000 µg/mL
[3]; MTCC 443, 24 h
  MIC: > 100 µg/mL
[4]; ATCC 700603, 24 h
  MIC: > 100 µg/mL
[5]
  Retention_time: 9.4 min
[6]; ATCC 4676, 24 h
  MIC: > 100 µg/mL
[7]; ATCC 19634, 24 h
  MIC: > 100 µg/mL
[8]; ATCC 33591, 24 h
  MIC: > 100 µg/mL
[9]; MTCC 737, 24 h
  MIC: > 100 µg/mL

## CCCCCCCCCCCCN(Cc1cccc2ccccc12)C(=O)[C@@H](N)CCCCN.O=C(O)C(F)(F)F.O=C(O)C(F)(F)F
[1]
  HC50 at 1 h: 56 µg/mL
[2]; ATCC 51559, 24 h
  MIC: 3.4 µg/mL
[3]; MTCC 443, 24 h
  MIC: 3.1 µg/mL
[4]; ATCC 700603, 24 h
  MIC: 4 µg/mL
[5]
  Retention_time: 15.1 min
[6]; ATCC 4676, 24 h
  MIC: 3.2 µg/mL
[7]; ATCC 19634, 24 h
  MIC: 1.6 µg/mL
[8]; ATCC 33591, 24 h
  MIC: 2.7 µg/mL
[9]; MTCC 737, 24 h
  MIC: 3 µg/mL

## COLISTIN
[2]
  MIC: > 100 µg/mL
[3]
  MIC: 0.4 µg/mL
[4]
  MIC: 1.2 µg/mL
[6]
  MIC: 0.4 µg/mL
[7]
  MIC: > 100 µg/mL
[8]
  MIC: 54 µg/mL
[9]
  MIC: 20 µg/mL

## CCCCCCCCCCN(Cc1ccccc1)C(=O)[C@@H](N)CCCCN.O=C(O)C(F)(F)F.O=C(O)C(F)(F)F
[1]
  HC50 at 1 h: 95 µg/mL
[2]; ATCC 51559, 24 h
  MIC: 5.8 µg/mL
[3]; MTCC 443, 24 h
  MIC: 6.5 µg/mL
[4]; ATCC 700603, 24 h
  MIC: 31 µg/mL
[5]
  Retention_time: 13.4 min
[6]; ATCC 4676, 24 h
  MIC: 4 µg/mL
[7]; ATCC 19634, 24 h
  MIC: 6.5 µg/mL
[8]; ATCC 33591, 24 h
  MIC: 15.7 µg/mL
[9]; MTCC 737, 24 h
  MIC: 5.7 µg/mL

## CCCCCCCCN(Cc1cccc2ccccc12)C(=O)[C@@H](N)CCCCN.O=C(O)C(F)(F)F.O=C(O)C(F)(F)F
[1]
  HC50 at 1 h: 60 µg/mL
[2]; ATCC 51559, 24 h
  MIC: 7 µg/mL
[3]; MTCC 443, 24 h
  MIC: 5 µg/mL
[4]; ATCC 700603, 24 h
  MIC: 13 µg/mL
[5]
  Retention_time: 12.9 min
[6]; ATCC 4676, 24 h
  MIC: 5.4 µg/mL
[7]; ATCC 19634, 24 h
  MIC: 5.5 µg/mL
[8]; ATCC 33591, 24 h
  MIC: 4.4 µg/mL
[9]; MTCC 737, 24 h
  MIC: 6.3 µg/mL

## CCCCCCCCCCCCCCN(Cc1ccccc1)C(=O)[C@@H](N)CCCCN.O=C(O)C(F)(F)F.O=C(O)C(F)(F)F
[1]
  HC50 at 1 h: 50 µg/mL
[2]; ATCC 51559, 24 h
  MIC: 2.5 µg/mL
[3]; MTCC 443, 24 h
  MIC: 3.1 µg/mL
[4]; ATCC 700603, 24 h
  MIC: 4 µg/mL
[5]
  Retention_time: 15.8 min
[6]; ATCC 4676, 24 h
  MIC: 2.8 µg/mL
[7]; ATCC 19634, 24 h
  MIC: 2 µg/mL
[8]; ATCC 33591, 24 h
  MIC: 2.5 µg/mL
[9]; MTCC 737, 24 h
  MIC: 3.1 µg/mL

## CCCCCCN(Cc1ccccc1)C(=O)[C@@H](N)CCCCN.O=C(O)C(F)(F)F.O=C(O)C(F)(F)F
[1]
  HC50 at 1 h: > 1000 µg/mL
[3]; MTCC 443, 24 h
  MIC: > 100 µg/mL
[4]; ATCC 700603, 24 h
  MIC: > 100 µg/mL
[5]
  Retention_time: 10.6 min
[6]; ATCC 4676, 24 h
  MIC: > 100 µg/mL
[7]; ATCC 19634, 24 h
  MIC: > 100 µg/mL
[8]; ATCC 33591, 24 h
  MIC: > 100 µg/mL
[9]; MTCC 737, 24 h
  MIC: > 100 µg/mL
